VLA-4 inh: inhibition in a human VLA-4 binding assay. P13612. VLA-4 expressing cells, ligand binding flow cytometry. inhibition, % (about 7 µM as worked out from the volumes in the protocol). 330,000 compounds, 0.2% hits. AID 2557; in the data active means inhibition above about 50%
SENP1 inh: SENP1 (human) catalytic domain inhibition; recombinant SENP1 catalytic domain, CyPet-SUMO1-YPet FRET cleavage; inhibition, % at 10 µM; 360,000 compounds, 0.21% hits; AID 624204;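 active means inhibition at least 30% at 10 µM, raw YFP signal under a set limit, fluorescence ratio 0.5 to 1.5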;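 further: 0% = enzyme with DMSO and 100% = no enzyme wells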
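Test system: hSENP1 catalytic domain, recombinant; Amount: 20 pM final SENP1 enzyme; Medium: Tris pH 8 buffer plus EDTA, NaCl, BME, BSA, NP40, catalase; Schedule: 50 min enzyme reaction, room temperature, light-protected; Technique: FRET fluorescence in CFP and YFP emission channels; Controls: no-enzyme wells low, DMSO-plus-enzyme wells high control.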
Myeloid diff 2: compounds promoting myeloid differentiation | ER-HoxA9 myeloid progenitors, lysozyme-GFP differentiation, flow cytometry | calls only at 10 µM | 360,000 compounds, 1% hits | AID 624256;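 active means normalized GFP-positive differentiation at or above the plate's own cutoff, the solvent-only control mean plus 3 SD; inconclusive means no clear call, values can overlap the other calls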;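 further: cells exposed to compound for four days before flow analysis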
Platelet DG rel: modulates dense granule release in human platelets; human platelet-rich plasma, SFLLRN dense granule ATP release, luminescence; inhibition, %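 (compounds screened at 7.5 µM in platelet-rich plasma)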; 300,000 compounds, 0.22% hits; AID 1663;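 active means mean replicate score, as percent of positive control, at or above 50; inconclusive means mean below 50 but at least one replicate at or above 50; inactive means mean and every replicate below 50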
* marks the source's active call; other numbers are inactive results; i = inactive; ? = inconclusive; · = not tested or not shown; + = active, no number. Rows were chosen to be rich in hits. Some 1.5% of all compounds tested hit in one or more screens of this group.

SMILES	VLA-4 inh	SENP1 inh	Myeloid diff 2	Platelet DG rel
CCCN1CCC(=O)N([C@H](CSc2ccc(OC)cc2)Cc2ccccc2)CC1	·	-10	+	5
CCOc1ccc(CNC(=O)C(=O)c2cn(CC(=O)N3CCOCC3)c3ccccc23)cc1OC	-6	1	i	-12
CCC(C)(C)NC(=O)C(c1ccco1)N(C(=O)c1csnn1)c1cccc(F)c1 (stereo not given)	26	0	+	2
NC(c1csc(NC(=O)c2cccc(OC(F)(F)F)c2)n1)c1ccccc1Cl (stereo not given)	·	-4	+	·
CC(=O)C1C(c2ccc(OC(F)F)cc2)NC(=O)NC1(O)C(F)(F)F (stereo not given)	-9	-1	i	-4
CCN(CC)S(=O)(=O)c1ccc(/C=C/C(=O)OCC(=O)NNC(=O)c2ccc(OC)cc2)cc1	22	2	i	·
Cc1cc2oc(=O)cc(CSc3nnc(C)n3N)c2cc1C(C)C	-6	-1	+	-3
COC(=O)CCNCCSc1nnc(-c2ccco2)n1Cc1ccccc1	0	0	i	19
COc1cccc(/C=N/Nc2ccc(S(=O)(=O)O)cc2)c1O	2	-1	i	56*
Cc1ccccc1-c1nnc(SCC(=O)Nc2ccc3c(c2)OCCO3)n1N	-2	-31	+	0
Cc1[nH]c2ccccc2c1/C=N/Nc1ccc([N+](=O)[O-])cc1S(=O)(=O)Nc1ccc(Cl)cc1	0	20	+	6
O=C(NCCCCc1ccccc1)C12CN(Cc3ccccc3)CC1C(c1cccc([N+](=O)[O-])c1)=NO2 (stereo not given)	-8	0	i	3
CCOC(=O)c1cc(C)n(-c2c(C)n(C)n(-c3ccccc3)c2=O)c1C	2	1	i	-1
NC(=O)c1ccc(C(F)(F)F)cn1	8	0	i	-5
CCn1c(C(=O)N2CCC(C(=O)NCCCSC3CCCCC3)CC2)cc2sccc21	8	-4	i	69*
CCN1CCN(c2oc(-c3ccccc3C)nc2S(=O)(=O)c2ccccc2)CC1	·	-1	i	·
COc1ccc(NC(=O)CCS(=O)(=O)c2ccc3c(c2)oc(=O)n3C)cc1	-4	-1	i	1
COc1cc(/C=N/NC(=O)/C(=C/c2ccccc2)CCO)ccc1O	-8	-1	i	56*
CCOc1cccc(=O)c2c(C)n(CC(=O)c3ccccc3)c(C)c12	-5	5	i	-3
Fc1ccc(-c2cc3nc(-c4ccccc4)cc(N4CCN(CCN5CCOCC5)CC4)n3n2)cc1	·	-39	+	13
CC[C@]12c3[nH]c4ccccc4c3CCN1C(=O)C(CC(=O)NCCc1ccccn1)C[C@@H]2C(=O)N1CCN(C(=O)c2ccco2)CC1 (stereo not given in full)	-9	-2	i	·
c1ccc(-n2cnnc2SCc2nc3ccccc3s2)cc1	-41	-25	+	-2
C=CCN1C(=O)c2ccc(C(=O)N3CCN(S(=O)(=O)c4ccccc4Br)CC3)cc2C1=O	8	0	i	0
O=C(COc1ccc(-c2nnco2)cc1)Nc1c(Cl)cccc1C(F)(F)F	7	2	i	-7
N#CCc1ccc(NS(=O)(=O)c2ccc(C3CCCCC3)cc2)cc1	8	0	i	-1
SMILES	VLA-4 inh	SENP1 inh	Myeloid diff 2	Platelet DG rel
CCN(CCn1cccn1)Cc1cn[nH]c1-c1cccc2ccccc12	-2	-6	i	59*
COc1cc(OC)c(CN2CCc3c([nH]c4ccccc34)C2)cc1Br	-32	-9	+	-11
Cc1ccc(-c2c(C#N)c(N)n(-c3ccccc3C)c(=O)c2C#N)cc1	·	-1	i	·
Cc1nn(C)c(C)c1S(=O)(=O)N(CC(=O)NCc1cccs1)c1ccc(C(C)C)cc1	22	0	i	·
CS(=O)(=O)Nc1ccc(C2=NN(C(=O)CCCC(=O)O)C(c3cccs3)C2)cc1 (stereo not given)	6	-5	i	1
CC(=O)Nc1nonc1NC(=O)CSc1nc2ccccc2o1	-3	2	+	12
COc1ccc(-c2cc3ccc(OCC(N)=O)cc3oc2=O)cc1OC	0	-89	i	1
COc1ccc(CCN(C)CCc2ccc(OC)c(OC)c2)cc1OC	18	2	+	0
COc1ccccc1-c1cc(NC=O)c2ncc(-c3cccc(C(F)(F)F)c3)n2c1	·	-9	i	·
COc1ccc(-c2cc(C)no2)cc1S(=O)(=O)N(C)c1ccc(C)cc1	0	4	?	-1
COC(=O)C(Cc1ccccc1)NC(=O)CNC(=O)c1sc2ccccc2c1Cl (stereo not given)	5	0	i	-21
COc1ccccc1NC(=O)C(C)N1C(=O)C2CCCCC2C1=O (stereo not given)	10	2	?	·
CN(C)C(=O)c1cccc(-c2cnc3c(NC=O)cc(-c4ccccc4N(C)C)cn23)c1	·	-30	+	·
N#C/C(=C/c1ccc(N2CCOCC2)o1)C(=O)Nc1ccccc1	·	-33	+	32
COc1cc(/C=C2\SC(=S)N(NC(=O)c3cccnc3)C2=O)ccc1O	-241	49*	i	2
N=C1S/C(=C\c2cccc3ccccc23)C(=O)N1c1ccc(F)cc1	3	0	+	14
COc1ccc(OCc2cccc(C(=O)NN)c2)cc1	-8	1	+	20
COc1cc(C2C3=C(CC(c4ccco4)CC3=O)Nc3ccccc3N2C(C)=O)cc(OC)c1OC (stereo not given)	4	3	i	2
Cc1cc(C(=O)N2CCCC(CO)(Cc3ccc(F)cc3F)C2)nn1C (stereo not given)	·	1	+	·
Nc1c(C(=O)C2CC2)sc2nc(-c3ccccc3)cc(C(F)(F)F)c12	i	-24	+	2
Cc1ccc(NC(=O)OCc2cccs2)cc1	57*	·	·	-6
CCOC(=O)/C(=N\Nc1ccccc1[N+](=O)[O-])c1csc(N)n1	11	7	i	7
O=C(NCCc1ccc(Cl)cc1)c1ccc2nc[nH]c2c1	-1	-5	i	5
COC(=O)C1=C[C@@H](C(=O)OC)[C@@H]2C3=C(C(=O)C2(C)C)[C@H](c2ccccc2)[C@@H]2C(=O)N(C)C(=O)[C@@H]2[C@@H]3C1	11	19	i	0
CCN(CCn1cccn1)Cc1cn[nH]c1-c1ccc(-c2ccccc2)cc1	27	0	i	0
SMILES	VLA-4 inh	SENP1 inh	Myeloid diff 2	Platelet DG rel
Cc1cccc(C)c1NC(=O)COC(=O)C1Cc2ccccc2CN1C(=O)c1ccccc1 (stereo not given)	-1	0	i	-12
Cc1cccc(NC(=O)CNC(=O)COc2cccnc2[N+](=O)[O-])c1C	-5	0	i	·
Cc1ccc(C(=O)NCc2ccc(F)cc2)cc1NC1=NC2CS(=O)(=O)CC2S1 (stereo not given)	46	3	i	12
COc1ncnc2sc(-c3ccccc3)cc12	8	-3	i	61*
CCc1nc2c(OCc3cccc(Cl)c3)cccn2c1N(C)C(=O)c1ccco1	·	1	i	·
O=C(O)c1cc(-c2cccnc2)nc2ccc(Br)cc12	6	1	+	-7

Screens deposited in PubChem by several laboratories.
